Test results reported in ChEMBL document CHEMBL1921792, “Synthesis and anticonvulsant activity of trans- and cis-2-(2,6-dimethylphenoxy)-N-(2- or 4-hydroxycyclohexyl)acetamides and their amine analogs” (Bioorg Med Chem, 2011).
The source made the active and inactive calls. No cut-off for these calls is given here.

How the values were obtained:
N1E-115 = assay: Blockade of voltage-gated sodium channel in mouse N1E-115 cells assessed as stimulation at 100 umol at -90 mV holding potential by whole-cell patch clamp electrophysiological assay relative to control; type: cell-based
In short: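 Whole-cell patch clamp with borosilicate glass electrodes on single cultured N1E-115 neuroblastoma cells. Compound at 100 µmol, holding potential -90 mV. Voltage-dependent sodium current expressed as % of control stimulation (no compound). Results from 5–8 cells averaged with SEM; significance by Student's t-test.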

Mus musculus [1] = assay: Anticonvulsant activity against subcutaneous pentylenetetrazole-induced seizures in mouse at 100 mg/kg, ip after 4 hrs; type: functional, organism-based; design: dose 100 mg/kg
In short: (§1)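 Phase I screen in mice. Compound given ip as a suspension in 0.5% methylcellulose, read at 30 min and 4 h. Pentylenetetrazole 85 mg/kg in 0.9% NaCl was injected sc into the posterior midline and animals watched ≥30 min. Protection meant no clonic spasm lasting ≥5 s. Groups of 1–8 animals; result is protected/tested.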

Mus musculus [2] = assay: Anticonvulsant activity in mouse assessed as protection against maximal electric shock-induced seizures at 100 mg/kg, ip after 4 hrs; type: functional, organism-based; design: dose 100 mg/kg
In short: (§2)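 Phase I maximal electroshock screen in mice. Compound given ip as a suspension in 0.5% methylcellulose at 30, 100 or 300 mg/kg, tested at 30 min and 4 h. Small groups (1–8); result is number protected/number tested.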

Mus musculus [3] = assay: Anticonvulsant activity against subcutaneous pentylenetetrazole-induced seizures in mouse at 300 mg/kg, ip after 4 hrs; type: functional, organism-based; design: dose 300 mg/kg; in short: as §1
Mus musculus [4] = assay: Neurotoxicity in mouse assessed as inability to maintain equilibrium on rotarod at 300 mg/kg, ip after 4 hrs by rotarod test; type: toxicity, organism-based; design: dose 300 mg/kg, route intraperitoneal; details: in vivo
In short: (§3)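 Drug given ip to mice as a suspension in 0.5% methylcellulose. At the stated time after dosing, each mouse was placed on a 1 inch knurled rod turning at 6 rpm. Neurotoxicity = inability to stay balanced at least 1 min in each of three trials. Scored as animals toxic/animals tested in small groups.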

Mus musculus [5] = assay: Neurotoxicity in mouse assessed as inability to maintain equilibrium on rotarod at 100 mg/kg, ip after 4 hrs by rotarod test; type: toxicity, organism-based; design: dose 100 mg/kg, route intraperitoneal; details: in vivo; in short: as §3
Rattus norvegicus [6] = assay: Anticonvulsant activity in rat assessed as protection against maximal electric shock-induced seizures at 30 mg/kg, po after 0.25 hrs; type: functional, organism-based; design: dose 30 mg/kg
In short: (§4)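 MES test in rats dosed orally at 30 mg/kg as a suspension in 0.5% methylcellulose, read at 0.25–4 h. Four rats per time point; result is protected/tested.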

Rattus norvegicus [7] = assay: Neurotoxicity in rat assessed as neurological deficit at 30 mg/kg, po after 0.5 hrs […]; type: toxicity, organism-based; design: dose 30 mg/kg, route oral; details: in vivo
In short: (§5)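 Rats given the compound, suspended in 0.5% methylcellulose, by the stated route and dose. Neurological deficit was recorded at the listed times as ataxia and loss of placing response and muscle tone. Reported as number of rats showing toxicity/number tested.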

Mus musculus [8] = assay: Anticonvulsant activity in mouse assessed as protection against maximal electric shock-induced seizures at 300 mg/kg, ip after 4 hrs; type: functional, organism-based; design: dose 300 mg/kg; in short: as §2
Mus musculus [9] = assay: Neurotoxicity in mouse assessed as inability to maintain equilibrium on rotarod at 30 mg/kg, ip after 0.5 hrs by rotarod test; type: toxicity, organism-based; design: dose 30 mg/kg, route intraperitoneal; details: in vivo; in short: as §3
Rattus norvegicus [10] = assay: Neurotoxicity in rat assessed as neurological deficit at 30 mg/kg, po after 2 hrs […]; type: toxicity, organism-based; design: dose 30 mg/kg, route oral; details: in vivo; in short: as §5
Mus musculus [11] = assay: Anticonvulsant activity against subcutaneous pentylenetetrazole-induced seizures in mouse at 30 mg/kg, ip after 0.5 hrs; type: functional, organism-based; design: dose 30 mg/kg; in short: as §1
Mus musculus [12] = assay: Anticonvulsant activity in mouse assessed as protection against maximal electric shock-induced seizures at 30 mg/kg, ip after 4 hrs; type: functional, organism-based; design: dose 30 mg/kg; in short: as §2
Rattus norvegicus [13] = assay: Neurotoxicity in rat assessed as neurological deficit at 30 mg/kg, po after 1 hr […]; type: toxicity, organism-based; design: dose 30 mg/kg, route oral; details: in vivo; in short: as §5
Mus musculus [14] = assay: Anticonvulsant activity in mouse assessed as protection against maximal electric shock-induced seizures at 300 mg/kg, ip after 0.5 hrs; type: functional, organism-based; design: dose 300 mg/kg; in short: as §2
Rattus norvegicus [15] = assay: Neurotoxicity in rat assessed as neurological deficit at 30 mg/kg, po after 4 hrs by rotarod test; type: toxicity, organism-based; design: dose 30 mg/kg, route oral; details: in vivo; in short: as §5
Rattus norvegicus [16] = assay: Anticonvulsant activity in rat assessed as protection against maximal electric shock-induced seizures at 30 mg/kg, po after 0.5 hrs; type: functional, organism-based; design: dose 30 mg/kg; in short: as §4
Mus musculus [17] = assay: Anticonvulsant activity in mouse assessed as protection against maximal electric shock-induced seizures at 30 mg/kg, ip after 0.5 hrs; type: functional, organism-based; design: dose 30 mg/kg; in short: as §2
Mus musculus [18] = assay: Anticonvulsant activity in mouse assessed as protection against maximal electric shock-induced seizures at 100 mg/kg, ip after 0.5 hrs; type: functional, organism-based; design: dose 100 mg/kg; in short: as §2
Rattus norvegicus [19] = assay: Neurotoxicity in rat assessed as neurological deficit at 30 mg/kg, po after 0.25 hrs […]; type: toxicity, organism-based; design: dose 30 mg/kg, route oral; details: in vivo; in short: as §5
Mus musculus [20] = assay: Anticonvulsant activity against subcutaneous pentylenetetrazole-induced seizures in mouse at 30 mg/kg, ip after 4 hrs; type: functional, organism-based; design: dose 30 mg/kg; in short: as §1
Mus musculus [21] = assay: Neurotoxicity in mouse assessed as inability to maintain equilibrium on rotarod at 30 mg/kg, ip after 4 hrs by rotarod test; type: toxicity, organism-based; design: dose 30 mg/kg, route intraperitoneal; details: in vivo; in short: as §3
Mus musculus [22] = assay: Neurotoxicity in mouse assessed as inability to maintain equilibrium on rotarod at 300 mg/kg, ip after 0.5 hrs by rotarod test; type: toxicity, organism-based; design: dose 300 mg/kg, route intraperitoneal; details: in vivo; in short: as §3
Mus musculus [23] = assay: Anticonvulsant activity against subcutaneous pentylenetetrazole-induced seizures in mouse at 300 mg/kg, ip after 0.5 hrs; type: functional, organism-based; design: dose 300 mg/kg; in short: as §1
Mus musculus [24] = assay: Anticonvulsant activity against subcutaneous pentylenetetrazole-induced seizures in mouse at 100 mg/kg, ip after 0.5 hrs; type: functional, organism-based; design: dose 100 mg/kg; in short: as §1

## Nc1nnc(-c2cccc(Cl)c2Cl)c(N)n1
N1E-115
  Activity: 67%

## Cc1cccc(C)c1OCC(=O)NC1CCC(O)CC1.Cl (racemic)
Mus musculus [1]
  Activity: inactive
Mus musculus [2]
  Activity: inactive
Mus musculus [3]
  Activity: inactive
Mus musculus [4]
  Activity: Non-toxic
Mus musculus [5]
  Activity: Non-toxic
Rattus norvegicus [6]
  Activity: Active
Rattus norvegicus [7]
  Activity: Non-toxic
Mus musculus [8]
  Activity: inactive
Mus musculus [9]
  Activity: Non-toxic
Rattus norvegicus [10]
  Activity: Non-toxic
Mus musculus [11]
  Activity: inactive
Mus musculus [12]
  Activity: inactive
Rattus norvegicus [13]
  Activity: Non-toxic
Mus musculus [14]
  Activity: Active
Rattus norvegicus [15]
  Activity: Non-toxic
Rattus norvegicus [16]
  Activity: Active
Mus musculus [17]
  Activity: inactive
Mus musculus [18]
  Activity: Active
Rattus norvegicus [19]
  Activity: Non-toxic
Mus musculus [20]
  Activity: inactive
Mus musculus [21]
  Activity: Non-toxic
Mus musculus [22]
  Activity: Toxic
Mus musculus [23]
  Activity: Active
Mus musculus [24]
  Activity: inactive
